Measurements pooled from the literature.
Each line is one published result; the experiments were not run side by side.
Read-out: cell growth or viability

SMILES | cell line | technique | time | IC50
COc1cc(NC(=O)C(=O)[C@H](CC(C)C)NC(=O)[C@H](CC(C)C)NC(=O)[C@H](CC(C)C)NC(=O)c2ccc(-c3ccc(C(C)=O)cc3)o2)cc(OC)c1 | RPMI-8226 | MTS | 72 h | 36.1 nM
COc1ccc2[nH]cc(CCNc3nccc(Nc4cccc5c4ccn5C)n3)c2c1 | RPMI-8226 | fluorescence | 72 h | 12 nM
CCOP(=S)(OCC)Oc1nc(Cl)c(Cl)cc1Cl | ReNcell VM | – | 24 h | ~9900 nM
CC(C)C[C@H](NC(=O)OCc1ccccc1)C(=O)N[C@@H](Cc1c[nH]c2ccccc12)C(=O)N[C@@H](CC(C)C)C(=O)C(=O)Nc1cccc(S(C)(=O)=O)c1 | RPMI-8226 | MTS | 72 h | 33.2 nM
C=C(C)[C@H]1Cc2c(ccc3c2O[C@@H]2COc4cc(OC)c(OC)cc4[C@@H]2C3=O)O1 | ReNcell VM | – | 24 h | 270 nM
CC(=O)c1cccc(NC(=O)C(=O)[C@H](CC(C)C)NC(=O)[C@H](Cc2ccccc2)NC(=O)[C@H](CC(C)C)NC(=O)OCc2ccccc2)c1 | RPMI-8226 | MTS | 72 h | 163 nM
Cc1cccc(-n2ncc(Cl)c(Cl)c2=O)c1 | NCI-H2444 | resazurin | 96 h | 240 nM
Cc1cc(N(CCO)CCO)ccc1C(=O)O | ACHN | – | – | > 10 µg/mL
C[C@H]1O[C@@H](O[C@H]2[C@@H](O)C[C@H](O[C@H]3[C@@H](O)C[C@H](O[C@H]4CC[C@@]5(C)[C@H](CC[C@@H]6[C@@H]5C[C@@H](O)[C@]5(C)[C@@H](C7=CC(=O)OC7)CC[C@]65O)C4)O[C@@H]3C)O[C@@H]2C)C[C@H](O)[C@@H]1O | ReNcell VM | imaging | 24 h | ~2020 nM
CC(C)C[C@H](NC(=O)OCc1ccccc1)C(=O)N[C@@H](CC(C)C)C(=O)N[C@@H](CC(C)C)C(=O)C(=O)Nc1cccc2cnccc12 | RPMI-8226 | MTS | 72 h | 133 nM
N[C@@H](Cc1ccc(N(CCCl)CCCl)cc1)C(=O)O | IOSE-144 | CCK-8 | 48 h | > 50000 nM
CCCCC/C=C\C/C=C\C/C=C\C/C=C\CCCC(=O)NCCO | ReNcell VM | – | 24 h | ~8000 nM
Cc1cc(N(CCO)CCO)ccc1C=O | ACHN | – | – | > 10 µg/mL
O=C(O)CCCc1ccc(N(CCCl)CCCl)cc1 | IOSE-144 | CCK-8 | 48 h | 16500 nM
